Results: ChEMBL document CHEMBL1158603, “S-aryltriazole acyclonucleosides: synthesis and biological evaluation against hepatitis C virus” (Bioorg Med Chem Lett, 2010)
The source made the active and inactive calls. No cut-off for these calls is given here.

Tested on: Hepatitis C virus
Experiment: Antiviral activity against HCV infected in human HuH5.2 cells assessed as inhibition of subgenomic RNA replication after 4 days by Steady-Glo luciferase assay
Type: functional, organism-based
Details: Hepacivirus hominis
How it was run: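 Huh-5-2 replicon cells seeded at 5000/well in complete DMEM with 250 µg/mL G418, grown 24 h at 37 °C (5% CO2). Medium then replaced by threefold serial dilutions of compound in complete DMEM without G418. After 4 days at 37 °C, medium removed and luciferase activity read by luminescence.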

| Structure (SMILES) | Activity |
| --- | --- |
| COC(=O)c1nc(Sc2ccccc2C(F)(F)F)n(COCCOC(C)=O)n1 | inactive |
| COC(=O)c1nc(Sc2ccccc2C)n(COCCOC(C)=O)n1 | inactive |
| COC(=O)c1nc(Sc2ccccc2F)n(COCCOC(C)=O)n1 | inactive |
| COC(=O)c1nc(Sc2cccc(F)c2)n(COCCOC(C)=O)n1 | inactive |
| NC(=O)c1nc(Sc2ccccc2F)n(COCCO)n1 | inactive |
| COC(=O)c1nc(Sc2ccc(C(C)(C)C)cc2)n(COCCOC(C)=O)n1 | inactive |
| NC(=O)c1nc(SCc2cccc(C(F)(F)F)c2)n(COCCO)n1 | inactive |
| COC(=O)c1nc(Sc2cccc(C)c2)n(COCCOC(C)=O)n1 | inactive |
| NC(=O)c1nc(Sc2cccc(F)c2)n(COCCO)n1 | inactive |
| NC(=O)c1nc(Sc2ccccc2C(F)(F)F)n(COCCO)n1 | inactive |
| COC(=O)c1nc(Sc2ccc3ccccc3c2)n(COCCOC(C)=O)n1 | inactive |
| NC(=O)c1nc(Sc2ccc3ccccc3c2)n(COCCO)n1 | inactive |
| NC(=O)c1nc(Sc2ccc(Cl)cc2)n(COCCO)n1 | inactive |
| NC(=O)c1nc(Sc2ccccc2)n(COCCO)n1 | inactive |
| NC(=O)c1nc(Sc2cccc(C(F)(F)F)c2)n(COCCO)n1 | inactive |
| COC(=O)c1nc(Sc2ccc(C)cc2)n(COCCOC(C)=O)n1 | inactive |
| COC(=O)c1nc(Sc2ccc(OC)cc2)n(COCCOC(C)=O)n1 | inactive |
| COc1cccc(Sc2nc(C(N)=O)nn2COCCO)c1 | inactive |

| Structure (SMILES) | Activity |
| --- | --- |
| COc1ccccc1Sc1nc(C(N)=O)nn1COCCO | inactive |
| CC(C)(C)c1ccc(Sc2nc(C(N)=O)nn2COCCO)cc1 | inactive |
| Cc1ccc(Sc2nc(C(N)=O)nn2COCCO)cc1 | inactive |
| COC(=O)c1nc(Sc2ccc(F)cc2)n(COCCOC(C)=O)n1 | inactive |
| COC(=O)c1nc(Sc2ccc(C(F)(F)F)cc2)n(COCCOC(C)=O)n1 | inactive |
| COC(=O)c1nc(Sc2ccccc2OC)n(COCCOC(C)=O)n1 | inactive |
| Cc1cccc(Sc2nc(C(N)=O)nn2COCCO)c1 | inactive |
| COC(=O)c1nc(Sc2ccccc2)n(COCCOC(C)=O)n1 | inactive |
| NC(=O)c1nc(Sc2ccc(C(F)(F)F)cc2)n(COCCO)n1 | inactive |
| COC(=O)c1nc(Sc2cccc(OC)c2)n(COCCOC(C)=O)n1 | inactive |
| COc1ccc(Sc2nc(C(N)=O)nn2COCCO)cc1 | inactive |
| Cc1ccccc1Sc1nc(C(N)=O)nn1COCCO | inactive |
| COC(=O)c1nc(Sc2ccc(Cl)cc2)n(COCCOC(C)=O)n1 | inactive |
| COC(=O)c1nc(Sc2cccc(C(F)(F)F)c2)n(COCCOC(C)=O)n1 | inactive |
| COC(=O)c1nc(SCc2cccc(C(F)(F)F)c2)n(COCCOC(C)=O)n1 | inactive |
| CCCSc1nc(C(=O)OC)nn1COCCOC(C)=O | inactive |
| NC(=O)c1nc(Sc2ccc(F)cc2)n(COCCO)n1 | inactive |
